Series [1] in a line: Ionisation constant (pKa2) due to […]. It is filed as physicochemical. As to conditions: read-out: pKa2.
The species entered for series [2] is Rattus norvegicus. Description: Concentration required to cause 15% increase in [86Rb+] efflux from rat portal vein. The format is functional. The procedure, abridged: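 Rat portal vein, opened lengthwise, tension 500 mg, equilibrated 30 min in HEPES-buffered PSS (95% O2/5% CO2, 32 °C, pH 7.4), then loaded 80 min with 86RbCl (5 µCi/mL). Perfusate collected every 2 min; rate constant k from released vs. remaining tissue activity. Drug effect = peak k during application vs. basal k (6–10 min prior), as Δk %; n = 4–6.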

The species named for series [3] is Rattus norvegicus. Kind of series: Concentration required to cause 50% inhibition of spontaneous activity in rat portal vein. It is filed as functional. As to conditions: for IC50: Rattus norvegicus.
Series [4] can be described thus: Ionisation constant (pKa1) due to protonation of the pyridyl ring. As to conditions: read-out: pKa1. It is filed as physicochemical.
Series [5] in a line: Ionisation constant (pKa2).

The record followed here is ChEMBL document CHEMBL1126086, “Structure-activity studies of potassium channel opening in pinacidil-type cyanoguanidines, nitroethenediamines, thioureas, and ureas” (J Med Chem, 1992).

The structures appear in SMILES notation.

`CCC(C)(C)/N=C(\NC#N)Nc1cccnc1`: the pKa was found to be 12.2 in series [1] and 2.61 in series [4]. The pEC15 in the series listed under Rattus norvegicus [2] is recorded as 7.4. 2 nM corresponded to half-maximal inhibition in the series filed under Rattus norvegicus [3] (IC50).
As to `C[C@@H](/N=C(/S)Nc1ccncc1)C(C)(C)C.Cl`, the pEC15 in the series listed under Rattus norvegicus [2] turned out to be 4.
Regarding `C[C@H](/N=C(/S)Nc1ccncc1)C(C)(C)C.Cl`, the pKa in series [1] worked out at 13; in series [4], 4.89. The molecule also returned a pEC15 in the series listed under Rattus norvegicus [2] of 4. The molecule further gave an IC50 in the series listed under Rattus norvegicus [3] of 316 nM.
As to `C[C@@H](/N=C(/NC#N)Nc1cccnc1)C(C)(C)C`, the “Log IC50” value in the series listed under Rattus norvegicus [3] is recorded as -7.
As for `COc1cncc(N/C(=C/[N+](=O)[O-])N[C@H](C)C(C)(C)C)c1`, the pEC15 in the series listed under Rattus norvegicus [2] was 4. The molecule also had an IC50 in the series filed under Rattus norvegicus [3] of 1580 nM.
In the series listed under Rattus norvegicus [2], `C[C@@H](N/C(=C\[N+](=O)[O-])Nc1cccnc1)C(C)(C)C` showed a pEC15 of 3.8. Also, in the series filed under Rattus norvegicus [3], the “Log IC50” value is -6.
With `COc1cncc(N/C(=C/[N+](=O)[O-])N[C@@H](C)C(C)(C)C)c1`, the pKa in series [1] turned out to be 6.5; in series [4], 1.86. The molecule further gave a pEC15 in the series filed under Rattus norvegicus [2] of 6.5. The same molecule gave an IC50 in the series listed under Rattus norvegicus [3] of 15.8 nM.
Molecule `C[C@H](N/C(=N/c1ccncc1)NC#N)C(C)(C)C` came in with a pEC15 in the series filed under Rattus norvegicus [2] of 4.4. The molecule further had an IC50 in the series listed under Rattus norvegicus [3] of 776 nM.
Take `CC1(C)CSC(Nc2cccnc2)=N1`: in the series listed under Rattus norvegicus [3], half-maximal inhibition (IC50) required 31600 nM.
Regarding `CC(C)(C)CN/C(=C\[N+](=O)[O-])Nc1cccnc1`, in series [5], the pKa2 came to 8.86. Moreover, in the series listed under Rattus norvegicus [2], the pEC15 is listed as 4. For the same molecule, the concentration for half-maximal inhibition (IC50) in the series filed under Rattus norvegicus [3] is 1000 nM.
The molecule `CC(C)N/C(=C\[N+](=O)[O-])Nc1cccnc1` yielded a pEC15 in the series filed under Rattus norvegicus [2] of under 3.5. Besides, the IC50 in the series filed under Rattus norvegicus [3] is 31600 nM.
As to `CC1(C)CN=C(Nc2cccnc2)N1`, in series [1], the pKa came to 8.2. Further, the IC50 in the series filed under Rattus norvegicus [3] was over 10000 nM.
For the molecule `CC(C)(C)C1CSC(Nc2cccnc2)=N1` (centres undefined), half-maximal inhibition in the series filed under Rattus norvegicus [3] (IC50) was put at 20000 nM. Moreover, the pKa in series [4] came out at 3.89.
Take `CC(C)(C)/N=C(\Cc1cccnc1)NC#N`: the pKa was over 14 in series [1] and 2.71 in series [4]. Moreover, the pEC15 in the series filed under Rattus norvegicus [2] was 3.5. The IC50 in the series listed under Rattus norvegicus [3] is 5010 nM.
On to `C[C@@H](N/C(=N/c1ccncc1)NC#N)C(C)(C)C`, for which the pEC15 in the series filed under Rattus norvegicus [2] is listed as 5.9. The half-inhibitory concentration (IC50) in the series filed under Rattus norvegicus [3] was 33.9 nM.
As for `CC(N/C(=C\[N+](=O)[O-])Nc1cccc(C#N)c1)C(C)(C)C` (centres undefined), in series [1], the pKa turned out to be 8.88. The pEC15 in the series filed under Rattus norvegicus [2] was 4. For the same molecule, in the series filed under Rattus norvegicus [3], the IC50 was 316 nM.
Take `CC(C)(C)CNC(=O)Nc1ccncc1.Cl`: the pKa was over 14 in series [1] and 5.46 in series [4]. Also, the pEC15 in the series listed under Rattus norvegicus [2] was 3.3. In addition, in the series listed under Rattus norvegicus [3], the IC50 is 3160 nM.
The matching figures for `CC(N/C(=C\[N+](=O)[O-])Nc1cccnc1)C(C)(C)C` (centres undefined): 9.03, 2.28, 5.5 and 31.6 nM.
The matching figures for `CC(C)(C)C/N=C(/S)Nc1cccnc1`: 13.1, 3.08, 5 and 200 nM.
Take `CC(C)(C)c1csc(Nc2cccnc2)n1`: the 50% inhibitory concentration (IC50) in the series filed under Rattus norvegicus [3] was 1000 nM. Also, the pKa in series [4] was 3.57.
For the molecule `CC(C)(C)C1CN=C(Nc2cccnc2)N1` (centres undefined), the figures for the pKa in series [1] and in series [4] were 8.1 and 2.03, respectively. In addition, the IC50 in the series filed under Rattus norvegicus [3] was 3160 nM.
`CC(C)(C)/N=C(/NC#N)Nc1cccnc1` had a pEC15 in the series listed under Rattus norvegicus [2] of 6.1. The IC50 in the series listed under Rattus norvegicus [3] is 12.6 nM.
In the series listed under Rattus norvegicus [2], `CC(C)(C)CN/C(=C\[N+](=O)[O-])Nc1ccncc1` returned a pEC15 of under 3.5. Further, the IC50 in the series filed under Rattus norvegicus [3] is 10000 nM.
As for `CC(/N=C(/NC#N)Nc1cccnc1)C(C)(C)C` (centres undefined), the pKa in series [1] was found to be 12; in series [4], 2.7. Further, in the series listed under Rattus norvegicus [2], the pEC15 was determined as 6.3.
`CCC(C)(C)/N=C(/S)Nc1cccnc1` yielded a pEC15 in the series filed under Rattus norvegicus [2] of 5.2. Moreover, the IC50 in the series filed under Rattus norvegicus [3] is 200 nM.
For `CC(/N=C(/S)Nc1cccnc1)C(C)(C)C` (centres undefined), the pKa came out at 13.2 in series [1] and 2.97 in series [4]. The molecule further had a pEC15 in the series filed under Rattus norvegicus [2] of 5.7. In the series listed under Rattus norvegicus [3], this molecule gave an IC50 of 50.1 nM.
With `CC(C)(C)CNC(=O)Nc1cccnc1`, the values for the pKa in series [1] and in series [4] were over 14 and 3.74, respectively. Further, the pEC15 in the series listed under Rattus norvegicus [2] is 4. This molecule showed an IC50 in the series filed under Rattus norvegicus [3] of 2000 nM.
In the series filed under Rattus norvegicus [2], `CC(C)(C)C(CO)/N=C(/S)Nc1cccnc1` (centres undefined) yielded a pEC15 of under 3.5. Also, in the series filed under Rattus norvegicus [3], half-maximal inhibition (IC50) was put at 3160 nM.
Take `CC(C)(C)C/C(=N/c1cccnc1)NC#N`: the pKa was found to be 11.3 in series [1] and 2.23 in series [4]. In the series filed under Rattus norvegicus [2], this molecule gave a pEC15 of 4.3.
`CC(C)(C)CN/C(=C\[N+](=O)[O-])NCc1cccnc1` gave a pEC15 in the series filed under Rattus norvegicus [2] of under 3.5. Also, the IC50 in the series filed under Rattus norvegicus [3] is 20000 nM.
The matching figures for `CCC(C)N1CCN=C1Nc1cccnc1` (centres undefined): under 3 and 100000 nM.
`CC(C)(C)CCN/C(=C\[N+](=O)[O-])Nc1cccnc1`: the pEC15 in the series filed under Rattus norvegicus [2] is 3.5. In the series listed under Rattus norvegicus [3], this molecule had an IC50 of 2000 nM.
For the molecule `CC(C)(C)C/N=C(/NC#N)Nc1cccnc1`, the pKa turned out to be 11.8 in series [1] and 2.83 in series [4]. This molecule also showed a pEC15 in the series filed under Rattus norvegicus [2] of 5.5. In the series listed under Rattus norvegicus [3], this molecule showed an IC50 of 100 nM.
Consider `CC(N/C(=C\[N+](=O)[O-])Nc1ccncc1)C(C)(C)C` (centres undefined), for which, in the series filed under Rattus norvegicus [2], the pEC15 came to 3.3. This molecule also gave an IC50 in the series filed under Rattus norvegicus [3] of 1000 nM.
The matching figures for `O=[N+]([O-])/C=C(/Nc1cccnc1)NC1CCCCC1`: 3.5 and 3160 nM.
On to `CC(/N=C(/NC#N)Nc1cccnc1)C(C)(C)C` (single isomer, unassigned), for which, in the series listed under Rattus norvegicus [3], the “Log IC50” value was -5.2.
In the case of `CC(N/C(=C\[N+](=O)[O-])Nc1cccnc1)C(C)(C)C` (single isomer, unassigned), the pEC15 in the series listed under Rattus norvegicus [2] is 5.8. Moreover, the “Log IC50” value in the series listed under Rattus norvegicus [3] is reported as -8.
Consider `CC(N/C(=N\C#N)Nc1ccncc1)C(C)(C)C` (centres undefined) [PINACIDIL ANHYDROUS], for which the pKa in series [1] was found to be 11.3; in series [4] it was 4.81. The pEC15 in the series filed under Rattus norvegicus [2] was 5.7. The IC50 in the series listed under Rattus norvegicus [3] is 63.1 nM.

By IC50 is commonly meant the concentration at which inhibition is half-maximal. Higher therefore signals weaker potency in that assay.
